Activity calls are given as the source filed them. No cut-off for these calls is given here.

What is called Kd is the equilibrium constant for the complex coming apart.

Test [1] addresses Sterol 14-alpha demethylase (Trypanosoma cruzi (strain CL Brener), UniProt Q7Z1V1). The test can be described thus: Binding affinity to Trypanosoma cruzi CYP51 expressed in Escherichia coli by spectral titration.
Test [2] addresses Sterol 14-alpha demethylase (Trypanosoma cruzi (strain CL Brener)) (UniProt Q7Z1V1). Description: Inhibitory potency at Trypanosoma cruzi CYP51 assessed as molar ratio of drug to enzyme required to slow down the reaction twofold at 1 uM enzyme concentration. In short, it runs like this: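 Reconstituted with T. brucei CPR and DLPC (TCCYP51:CPR:DLPC 1:2:50). Final mix: 1 μM TCCYP51, 50 μM [3H]-MDL in MOPS pH 7.4 with KCl, MgCl2, glycerol and an isocitrate/isocitrate dehydrogenase system. Inhibitors 1–100 μM, 5 min preincubation at 37°C, started with NADPH. Sterols by reverse-phase radio-HPLC. I/E2 is the inhibitor/enzyme molar ratio halving the initial rate.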

Test [3] deals with T1, Prostaglandin G/H synthase 2 (Mus musculus) (UniProt Q05769).
T1 sequence (whole entry): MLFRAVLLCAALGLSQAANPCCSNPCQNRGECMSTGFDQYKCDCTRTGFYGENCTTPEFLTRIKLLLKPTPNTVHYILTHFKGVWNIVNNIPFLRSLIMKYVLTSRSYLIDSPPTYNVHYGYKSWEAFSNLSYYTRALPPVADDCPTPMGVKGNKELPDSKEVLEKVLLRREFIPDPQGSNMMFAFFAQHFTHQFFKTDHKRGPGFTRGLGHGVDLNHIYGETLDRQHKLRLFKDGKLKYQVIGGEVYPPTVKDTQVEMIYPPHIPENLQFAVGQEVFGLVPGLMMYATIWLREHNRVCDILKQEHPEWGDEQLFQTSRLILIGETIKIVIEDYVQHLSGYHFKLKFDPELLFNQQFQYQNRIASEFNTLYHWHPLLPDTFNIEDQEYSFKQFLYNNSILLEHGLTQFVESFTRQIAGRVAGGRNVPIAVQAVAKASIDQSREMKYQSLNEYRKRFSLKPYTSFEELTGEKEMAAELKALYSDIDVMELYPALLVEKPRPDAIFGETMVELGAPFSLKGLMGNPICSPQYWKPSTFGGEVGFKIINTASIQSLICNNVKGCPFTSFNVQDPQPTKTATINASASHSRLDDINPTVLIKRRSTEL
Description: Inhibitory potency at mouse COX2 assessed as molar ratio of drug to enzyme required to slow down the reaction twofold at 0.1 uM enzyme concentration. Summed up:
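Mouse cyclooxygenase-2 at 100 nM final concentration. Potency is expressed as the inhibitor/enzyme molar ratio giving a two-fold decrease in the initial rate of catalysis (I/E2).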

Test [4] relates to Trypanosoma cruzi. Description: Antitrypanosomal activity against Trypanosoma cruzi trypomastigote in cardiomyocytes assessed as decrease in intracellular parasites at 20 uM after 72 hrs. In kind it is functional, organism-based. In short, it runs like this:
(§1)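 Trypomastigotes (10^6) were pre-exposed for 30 min to inhibitor in DMSO (1–50 μM) or DMSO control. They then infected rat cardiomyocyte monolayers in triplicate at 10 parasites/cell for 2 h. Unbound parasites were removed and cells were grown in DMEM/10% FBS for 72 h. Parasites per 200 cells and % infection were counted on Giemsa-stained monolayers. Results are mean ± SD, with Student t test.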

For test [5], the system named is Trypanosoma cruzi. The test can be described thus: Antitrypanosomal activity against Trypanosoma cruzi trypomastigotes in cardiomyocytes at 10 uM after 72 hrs. Type of test: functional, organism-based. In short, it runs like this:
as §1

Test [6] concerns Trypanosoma cruzi. Description: Antitrypanosomal activity against Trypanosoma cruzi trypomastigotes in cardiomyocytes. In kind it is functional, organism-based. In short, it runs like this: as §1
The subject of test [7] is Trypanosoma cruzi. The test can be described thus: Antitrypanosomal activity against Trypanosoma cruzi amastigotes in cardiomyocytes. Type of test: functional. In short, it runs like this:
as §1

Test [8] deals with Trypanosoma cruzi. Description: Antitrypanosomal activity against Trypanosoma cruzi epimastigotes assessed as blocking of cellular sterol composition at 50 uM after 24 hrs.

Chain of Sterol 14-alpha demethylase (Trypanosoma cruzi (strain CL Brener)) (Q7Z1V1 whole entry, looked up): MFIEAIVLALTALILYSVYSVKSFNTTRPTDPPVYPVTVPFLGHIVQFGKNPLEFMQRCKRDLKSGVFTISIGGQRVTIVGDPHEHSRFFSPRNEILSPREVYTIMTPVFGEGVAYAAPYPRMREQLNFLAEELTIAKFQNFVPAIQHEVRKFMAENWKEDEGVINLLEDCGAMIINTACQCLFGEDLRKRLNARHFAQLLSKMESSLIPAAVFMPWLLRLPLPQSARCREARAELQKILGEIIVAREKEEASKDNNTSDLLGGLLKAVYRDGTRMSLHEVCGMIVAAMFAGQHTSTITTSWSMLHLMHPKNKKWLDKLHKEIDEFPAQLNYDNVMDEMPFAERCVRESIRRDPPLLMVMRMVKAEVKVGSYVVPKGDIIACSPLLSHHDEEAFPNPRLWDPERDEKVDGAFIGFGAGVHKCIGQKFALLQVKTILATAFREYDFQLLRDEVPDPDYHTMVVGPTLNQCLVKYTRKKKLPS
Chain of Sterol 14-alpha demethylase (Q7Z1V1 whole entry): as the sequence (Q7Z1V1 whole entry, looked up) above

In test [1], `COc1ccc2c(c1)c(CC(=O)NC(C)c1ccncc1)c(C)n2C(=O)c1ccc(Cl)cc1` (stereo unspecified) showed a Kd of 370 nM. In addition, the Ratio was 8.5 in test [2] and 1.7 in test [3].
`O=C(Nc1ccncc1)C1c2ccccc2Oc2ccccc21` had a Kd in test [1] of 750 nM. The Ratio in test [2] was determined as 14.
On to `COc1ccc2c(c1)c(CC(=O)NCCc1cccc(Cl)c1)c(C)n2C(=O)c1ccc(Cl)cc1`, for which the affinity in test [1], expressed as Kd, was 360 nM. In addition, the Ratio in test [2] and in test [3] was < 1 throughout. Moreover, the result in test [4] and in test [5] was Active.
For the compound `COc1ccc2c(c1)c(CC(=O)NCc1ccncc1)c(C)n2C(=O)c1ccc(Cl)cc1`, the Kd in test [1] was found to be 540 nM. For the same compound, the Ratio in test [2] and in test [3] was 10 each time.
Compound `COc1ccc2c(c1)c(CC(=O)Nc1cccnc1)c(C)n2C(=O)c1ccc(Cl)cc1` showed a Kd in test [1] of 290 nM. Besides, the Ratio in test [2] worked out at 9.1; in test [3] it was 2.1.
On to `COc1ccc2c(c1)c(CC(=O)NCC(C)c1ccccc1)c(C)n2C(=O)c1ccc(Cl)cc1` (stereo unspecified), for which the affinity in test [1], expressed as Kd, was 150 nM. In addition, the Ratio was < 1 in test [2] and > 40 in test [3]. The result in test [4] and in test [5] was Active.
In test [1], `COc1ccc2c(c1)c(CC(=O)NCCc1cccnc1)c(C)n2C(=O)c1ccc(Cl)cc1` displayed a Kd of 2310 nM. Also, in test [2], the Ratio was 6.3. Further, the Activity entry in test [6] was “Dose-dependent effect”. Besides, in test [7] (read-out: ED50 (the source's name)), the EC50 was < 1000 nM. For the same compound, in test [8], the result was Active.
Regarding `CCC(C(=O)Nc1ccncc1)c1ccccc1` (stereo unspecified), the Kd in test [1] was 440 nM. Moreover, in test [2], the Ratio is 10.
Compound `COc1ccc2c(c1)c(CC(=O)Nc1ccccn1)c(C)n2C(=O)c1ccc(Cl)cc1` displayed a Kd in test [1] of 3300 nM. The results for the Ratio in test [2] and in test [3] were 11 and 2.1, respectively.
For `COc1ccc2c(c1)c(CC(=O)NCc1ccc(C(F)(F)F)nc1)c(C)n2C(=O)c1ccc(Cl)cc1`, the Ratio in test [2] is 7.7; in test [3] it was < 1.
`COc1ccc2c(c1)c(CC(=O)NCc1ccc(Cl)nc1)c(C)n2C(=O)c1ccc(Cl)cc1`: the Ratio was 4.2 in test [2] and < 1 in test [3]. For the same compound, the Activity entry in test [6] and in test [7] was “Dose-dependent effect” throughout.
Consider `COc1ccc2c(c1)c(CC(=O)Nc1ncccn1)c(C)n2C(=O)c1ccc(Cl)cc1`, for which the Ratio in test [2] stood at 15; in test [3], 3.6.
Take `COc1ccc2c(c1)c(CC(=O)NCc1ccccn1)c(C)n2C(=O)c1ccc(Cl)cc1`: the Kd in test [1] is 7600 nM. In addition, the Ratio in test [2] is 13; in test [3], > 10. Moreover, the Activity result in test [6] and in test [7] was “Dose-dependent effect” each time.
With `CC1CCC(C(=O)NC(Cc2c[nH]c3ccccc23)C(=O)Nc2ccncc2)CC1` (stereo unspecified), the Activity result in test [6] and in test [7] was “Dose-dependent effect” throughout.

The values above are taken from ChEMBL document CHEMBL1138467, “Indomethacin amides as a novel molecular scaffold for targeting Trypanosoma cruzi sterol 14alpha-demethylase” (J Med Chem, 2009).
